Reference: article PMC2587450 (International journal of cancer. Journal international du …, 2008)

Tests used:
[1] = cited from earlier work
[2] = tested on: MV3 melanoma-induced angiogenesis; assay: MV3 tumor-induced angiogenesis in quail embryonic CAM; format: in vivo, Japanese quail (Coturnix coturnix japonica); settings: MV3 on quail CAM, 20 μg daily, day 12
Outline: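 Japanese quail eggs ethanol-cleaned, kept at 37°C without CO₂ to embryonic day 3, then opened and contents moved to 6-well plates at 37°C. Day 6: MV3 cells (1 × 10⁷/50 μl PBS) applied onto CAM; after 24 h growth, 20 μg test compound per 50 μl PBS daily. Tumors excised and weighed; remaining membrane slide-mounted, fractal dimension (Df) measured in square area opposite the tumor.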

α1β1 integrin = settings: reduced disulfide bonds, cysteines blocked with vinylpyridine; cited from earlier work
[3] = format: in vivo, mouse; settings: mice, Western blot, variety of time intervals
B16F10 = assay: Apoptosis in B16F10 melanoma cell line; format: cell-based; settings: B16F10 mouse melanoma cell line (data not shown)
dHMVEC [4] = assay: dHMVEC proliferation assay; format: cell-based, human; settings: BrdUrd, induced by 2% FBS or 50 ng/ml hrVEGF or vpVEGF, 2 μM obtustatin for VEGF
[5] = format: in vivo, mouse; settings: mice
MV3 = assay: Apoptosis in MV3 melanoma cell line; format: cell-based; settings: MV3 human melanoma cell line (data not shown)
B16F10 mouse melanoma = assay: B16F10 melanoma growth in syngeneic C57BL/6 mice; format: in vivo; settings: for effect on tumor growth, i.p. route: B16F10 melanoma model
Outline: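 Daily caliper volumes (width² × length × 0.52). Formalin-fixed paraffin 5-μm sections: anti-von Willebrand factor vessels counted in 10 high-power fields (400×) and averaged, blinded, 3 investigators; colorimetric TUNEL; S.D. from 5 animals.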

dHMVEC [6] = assay: Apoptosis assays in dHMVEC; format: cell-based, human; settings: 2 μM
Outline: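 Primary adult dermal microvascular endothelial cells (passages 5–8, complete EBM-2). Annexin V: 2 μM test compound 16 h in complete EBM-2, cells detached, annexin V-FITC stained, two-colour flow cytometry within 1 h. Caspase 3: ±2 μM 16 h in complete medium, vincristine 50 μg/ml as positive control, lysates read by colorimetric ELISA at 450 nm. Morphology: 90% confluent cells, 2 μM 24 h, 2% paraformaldehyde-fixed, phase contrast 200×.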

For `O=c1[nH]cc(F)c(=O)[nH]1` [5-fluorouracil (5-FU), 5-fluorouracil], the half life time [1] is listed as “about 100 minutes”.

In the case of “Ethylpyridylated(EP)-obtustatin [EP-obtustatin]”, the “tumor-induced angiogenesis, angiogenesis index as fractal dimension (Df)” value [2] is given as “no activity” and the “change of activity against α1β1 integrin versus native obtustatin” value (α1β1 integrin) is given as “over four orders of magnitude decreasing activity”.

In the case of obtustatin, the “detection in blood plasma after i.p. injection” value [3] is reported as “not detectable”, the apoptosis induction (B16F10) is reported as “no apoptotic properties” and the “tumor-induced angiogenesis, angiogenesis index as fractal dimension (Df)” value [2] is reported as “significantly diminished”. The endothelial cell proliferation (dHMVEC [4]) was “potent inhibitor of endothelial cell proliferation”, the “behavioral signs and body weight” value ([5]; single i.v. doses up to 20 mg/kg, 10 days observation) was “did not reveal any toxic side effects” and the “H&E sections of liver” value ([5]; single i.v., 10 mg/kg and 20 mg/kg groups, after 10 days) was “small areas of inflammations and necrotic patches in liver”. The “H&E sections of spleen” value ([5]; single i.v., 20 mg/kg group, after 10 days) was “significant necrotic patches in all animals”, the “H&E sections of brain, lung, kidney, liver and spleen” value ([5]; single i.v., all concentrations up to 7 mg/kg, after 10 days) was “no effects” and the apoptosis induction (MV3) was “no apoptotic properties”. The “effect on tumor growth, i.p. route” value (B16F10 mouse melanoma; 2.5 mg/kg i.p. (data not shown)) was “no effect on tumor growth”, the “effect on tumor growth, i.p. route” value (B16F10 mouse melanoma; 5 mg/kg i.p. (data not shown)) was “only slightly, close to no significant ratio tumor suppression” and the “vessel number in paraffin sections of tumor (anti-von Willebrand factor)” value (B16F10 mouse melanoma; B16F10 melanoma, obtustatin treated animals vs control) was “significant reduction of vessel number”. For the same molecule, the “TUNEL staining of endothelial cells in tumor sections” value (B16F10 mouse melanoma; B16F10 melanoma, obtustatin-treated animals) was “positive staining of DNA strand breaks”, the “body weight during multiple injections” value (B16F10 mouse melanoma; melanoma experiments in mice, 5 and 2.5 mg/kg i.v., multiple injections) was “did not show any changes in body weight” and the “caspase 8, fluorescent ELISA and Western blot” value (dHMVEC [6]; 2 hours) was “appears to be activated”. The “caspase 3, colorimetric ELISA and Western blot” value (dHMVEC [6]; 16 hours (ELISA)) was “release of caspase 3”, the “annexin V binding (early apoptosis), flow cytometry” value (dHMVEC [6]; 16 hours, complete EBM-2 media) was “annexin V binds to the surface of dHMVEC” and the cell morphology (dHMVEC [6]; 24 hours, complete medium with 5% FBS) was “typical apoptotic morphology”.
